Experimental findings from ChEMBL document CHEMBL4513216, “Probing the Open Global Health Chemical Diversity Library for Multistage-Active Starting Points for Next-Generation Antimalarials” (ACS Infect Dis, 2020) are described below.

The data set in a line: Toxicity liver stage against HepG2, at 10uM. The data set is classed as cell-based. Also noted: test concentration 10 uM, cell line HepG2-A16-CD81EGFP. The conditions noted are these: human, HepG2-A16-CD81EGFP cells; read-out: INHIBITION
The essentials: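 Uninfected HepG2-A16-CD81EGFP cells, 3 × 10^3 per well, 1536-well, plated on prespotted compound at 10 μM final, parasite-free screening media added to match infected plates; puromycin 10 μM positive, DMSO 0.5% negative; run in parallel with 48 h PbLuc assay at 37 °C, 5% CO2; viability by CellTiter-Glo luminescence, normalized to controls.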
Turning to `COC(=O)[C@@H]1C[C@H](NC(=O)Cn2c(=O)cc(C)c3ccccc32)CN1C`, the cytotoxicity at 10 µM is -3.44%.

`COCCC(=O)N1CCC2(CC1)CN(S(C)(=O)=O)Cc1ccccc1O2`: the cytotoxicity at 10 µM worked out at 3.73%.

For the compound `COCC(=O)Nc1ccc([C@@H](O)[C@H]2COCC(=O)N2CC(C)C)cc1`, the cytotoxicity at 10 µM was determined as 17.6%.

Take `CC(=O)N1N=C(c2ccccc2)OC1C(=O)NCCc1cccc(Cl)c1` (stereo not given): the cytotoxicity at 10 µM amounted to 2.82%.

Take `NCC1(c2cccc(C(F)(F)F)c2)CCC1`: the cytotoxicity at 10 µM was -4.27%.

With `O=C(c1cccnc1)N1CCCC(c2ncncc2-c2ccncc2)C1` (stereo not given), the cytotoxicity at 10 µM was -23.4%.

On to `Cc1ccc2c(n1)N(CCN(C)C)CCN(C(=O)c1ccco1)C2`, for which the cytotoxicity at 10 µM is -65.8%.

Take `Cc1nnc(NC(=O)NCc2ccoc2)s1`: the cytotoxicity at 10 µM is -1.36%.

Consider `N#Cc1nccnc1N1CCC(CSc2ccccc2)C1` (stereo not given), for which the cytotoxicity at 10 µM amounted to 0.957%.

Turning to `COc1ccc(C(=O)COc2coc(CN3CCSCC3)cc2=O)cc1`, the cytotoxicity at 10 µM amounted to 8.13%.

On to `CC1(c2ccccc2)CCC(=O)N(CC2(N3CCOCC3)CCCC2)C1` (stereo not given), for which the cytotoxicity at 10 µM stood at 8.8%.

Consider `Cc1cc(N(C)CC2COc3ccccc3O2)nc(N)n1` (stereo not given), for which the cytotoxicity at 10 µM was found to be 17.6%.

Take `CC(C)(C)c1nnc(CSc2ccccn2)o1`: the cytotoxicity at 10 µM was 5.23%.

For `c1cncc(CO[C@H]2CN(Cc3ccco3)[C@@H]3COC[C@H]23)c1`, the cytotoxicity at 10 µM is -101%.

On to `CC(C)N1CCC2(CC1)NC(=O)c1cc(Br)ccc1-n1nnnc12`, for which the cytotoxicity at 10 µM was found to be 9.26%.

Consider `O=C(Cn1ccc2ccc(F)cc21)NC[C@@H]1CCCN2CCCC[C@H]12`, for which the cytotoxicity at 10 µM stood at 14%.

Regarding `Cn1nccc1-c1cnc2n1CCNC21CCN(C(=O)C2(C)CC2)CC1`, the cytotoxicity at 10 µM was -111%.

As for `O=C(Cn1cc(C(=O)O)ccc1=O)NCc1ccc(F)c(Cl)c1`, the cytotoxicity at 10 µM is -5.88%.

In the case of `O=C(NCC1CCCO1)c1nc2c(s1)CCCN2C(=O)C1CC1` (stereo not given), the cytotoxicity at 10 µM is -0.464%.

For the compound `CCOC(=O)CNC(=O)C1CN(C(=O)c2cnccn2)C1`, the cytotoxicity at 10 µM stood at 2.63%.

Consider `c1cc(NCc2ccncc2)nc(C2CCCN2)c1` (stereo not given), for which the cytotoxicity at 10 µM was -2.55%.

Consider `N#CCSCCCN1CCCN(C(=O)c2ccccc2)CC1`, for which the cytotoxicity at 10 µM is -3.74%.

For the compound `Cc1ncc(CN2Cc3ccccc3OC3(CCC(CO)CC3)C2)cn1` (stereo not given), the cytotoxicity at 10 µM was 0.179%.

In the case of `O=C(CC1CCCC1)NCCNCc1cccc2c1OCCO2`, the cytotoxicity at 10 µM was -0.912%.

`CC(CNS(=O)(=O)CCCC#N)c1ccsc1` (stereo not given): the cytotoxicity at 10 µM was 3.02%.

Take `O=C(N[C@H]1CN(C2CCOCC2)C[C@@H]1C1CC1)c1cc(O)no1`: the cytotoxicity at 10 µM was 8.4%.

As to `CCn1ncc2c1C(COCC1CC1)N(Cc1ccccn1)CC2` (stereo not given), the cytotoxicity at 10 µM amounted to 10.9%.

In the case of `CC(C)NC(=O)N1CCCC2(CCN(c3ccsc3)C2=O)C1` (stereo not given), the cytotoxicity at 10 µM is -0.42%.

In the case of `Cc1cc(C)n2ncc(CN3CCC(n4cc(CCO)nn4)CC3)c2n1`, the cytotoxicity at 10 µM was 6.59%.

Turning to `COc1cccnc1-c1ccc(F)c2c1OC(CN)C2` (stereo not given), the cytotoxicity at 10 µM was 1.74%.

Turning to `Cc1ccc(F)c(S(=O)(=O)NCc2cccc(CS(C)(=O)=O)c2)c1`, the cytotoxicity at 10 µM is -7.61%.

Consider `CCC(C)c1ccc(NC(=O)C2CCN(C(=O)N(C)C)CC2)cc1` (stereo not given), for which the cytotoxicity at 10 µM was -7.29%.

Regarding `CS(=O)(=O)c1ccc(-c2cc(C3CC3)c(C#N)c(N)n2)cc1`, the cytotoxicity at 10 µM is -8.11%.

Regarding `Cn1cc(-c2cnc3n2CCC32CCN(S(C)(=O)=O)CC2)cn1`, the cytotoxicity at 10 µM was -127%.

Turning to `O=C(C1CCC2(CCN(CC3CC3)CC2)O1)N1CCCC1` (stereo not given), the cytotoxicity at 10 µM was 1.58%.

`CCC(CO)Nc1nc(C(F)F)nc2ccccc12` (stereo not given): the cytotoxicity at 10 µM came out at 1.26%.

In the case of `CCn1cc(NC(=O)NCCN2CCCc3ccccc32)cn1`, the cytotoxicity at 10 µM turned out to be 2.96%.

For `O=C(NC1CC2(CCN(CCO)CC2)c2ccccc21)c1ccsc1` (stereo not given), the cytotoxicity at 10 µM was -14.2%.

As to `CC(=O)N(c1ccc(C)cc1)c1nc(CN2CCCCC2C)cs1` (stereo not given), the cytotoxicity at 10 µM was -5.65%.

Regarding `CC(C)CN1CCN(C)C2(CCN(Cc3ccsc3)CC2)C1=O`, the cytotoxicity at 10 µM is 4.08%.
